# Reference: ChEMBL document CHEMBL4145465, “Design, synthesis and biological evaluation of novel ring-opened cromakalim analogues with relaxant effects on vascular and respiratory smooth muscles and as stimulators of elastin synthesis” (Eur J Med Chem, 2018)
# The source made the active and inactive calls. The calls are words filed in the database; no cut-off is given here.
# Legend:
# Thoracic aorta [1] = assay: Vasorelaxing activity in Wistar rat endothelium-intact thoracic aorta ring assessed as reduction in 30 mM KCl-induced contraction at 300 uM after 15 mins relative to DMSO; conditions: 0.25 h
# Thoracic aorta [2] = assay: Vasorelaxing activity in Wistar rat endothelium-denuded thoracic aorta ring assessed as reduction in 30 mM KCl-induced contraction after 15 mins in presence of 10 uM glibenclamide; type: functional, tissue-based; conditions: 0.25 h, in the assay text read “endothelium-intact” for “endothelium-denuded”
# Method in brief: (§1)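 Female Wistar rat aortic rings were contracted with 30 mM KCl while continuously bathed in 1 or 10 µM glibenclamide. Compound in DMSO was added cumulatively up to 300 µM, each step held ≥15 min to a plateau. EC50 was derived by non-linear regression and compared with the EC50 obtained without glibenclamide.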
# Trachea [3] = assay: Tracheorelaxant activity in Wistar rat trachea tonus assessed as reduction in 30 mM KCl-induced contraction after 15 mins; type: functional, tissue-based; conditions: 0.25 h
# Method in brief: (§2)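 Trachea rings (3-4 mm) from female Wistar rats were held in a 10 ml organ bath under the same conditions as the aorta and contracted with 30 mM KCl. Compound in DMSO was added cumulatively. EC50 was derived by non-linear regression; Emax is % relaxation at 100 µM.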
# VSMC [4] = assay: Induction of elastin synthesis in rat VSMC at 20 uM after 48 hrs by ELISA; type: functional, cell-based
# Method in brief: (§3)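 Rat aortic VSMCs (collagenase/elastase digestion of intima-media, grown in DMEM 20% FBS on gelatin) serum-starved overnight in 1% FBS-DMEM, seeded 25000 cells/well, then exposed 48 h to compound in DMSO (<1% final); DMSO-only negative control, diazoxide reference. Fixed cells immunostained for elastin with HRP secondary, TMB substrate, absorbance 450 nm; 5-7 wells per concentration.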
# Thoracic aorta [5] = assay: Vasorelaxing activity in Wistar rat endothelium-denuded thoracic aorta ring assessed as reduction in 80 mM KCl-induced contraction after 15 mins; type: functional, tissue-based; conditions: 0.25 h, in the assay text read “endothelium-intact” for “endothelium-denuded”
# Method in brief: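 Female Wistar rat aortic rings were depolarized with an 80 mM KCl solution (NaCl 43.6 mM). Once the plateau was reached, compound in DMSO was added cumulatively up to 300 µM. EC50 was obtained by non-linear regression of concentration-response curves.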
# VSMC [6] = assay: Induction of elastin synthesis in rat VSMC at 50 uM after 48 hrs by ELISA relative to control; type: functional
# Method in brief: as §3
# Trachea [7] = assay: Tracheorelaxant activity in Wistar rat trachea tonus assessed as reduction in 30 mM KCl-induced contraction at 100 uM after 15 mins relative to control; type: functional; conditions: 0.25 h
# Method in brief: as §2
# Thoracic aorta [8] = assay: Vasorelaxing activity in Wistar rat endothelium-denuded thoracic aorta ring assessed as reduction in 30 mM KCl-induced contraction after 15 mins in presence of 1 uM glibenclamide; type: functional, tissue-based; conditions: 0.25 h, in the assay text read “endothelium-intact” for “endothelium-denuded”
# Method in brief: as §1
# [9] = Ionozation constant, pKa of the compound at pH 3 to 12 at 25 degC by UV/VIS spectrophotometric method; type: physicochemical
# Trachea/thoracic aorta = assay: Ratio of EC50 for Wistar rat trachea tonus to EC50 for Wistar rat endothelium-denuded thoracic aorta ring; type: functional; conditions: in the assay text read “endothelium-intact” for “endothelium-denuded”
# Method in brief: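 Ratio of trachea EC50 to aorta EC50, both measured against 30 mM KCl contraction in female Wistar rat rings, with cumulative compound addition in DMSO and EC50 from non-linear regression.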
# Thoracic aorta [10] = assay: Vasorelaxing activity in Wistar rat endothelium-intact thoracic aorta ring assessed as reduction in 30 mM KCl-induced contraction after 15 mins; conditions: 0.25 h
EC50 (Thoracic aorta [2]),EC50 (Trachea [3]),EC50 (Thoracic aorta [5]),EC50 (Thoracic aorta [8]),pKa [9],EC50 (Thoracic aorta [10]),SMILES,Emax (Thoracic aorta [1]),Activity (VSMC [4]),Activity (VSMC [6]),Emax (Trachea [7]),Ratio EC50 (Trachea/thoracic aorta)
54.6 µM,30.8 µM,61.6 µM,78.4 µM,5.31,57.5 µM,CC(NC(=O)NS(=O)(=O)c1ccc(Cl)cc1)c1cc(Br)ccc1OCc1ccccc1 (racemic),95.1%,inactive,Active,161%,0.5
8.6 µM,1.7 µM,5.3 µM,6.7 µM,,7.2 µM,COc1ccc(Cl)cc1C(C)NC(=O)N(C)S(=O)(=O)c1ccccc1 (racemic),103%,Active,Active,154%,0.2
69.3 µM,30.4 µM,60.9 µM,90.5 µM,,65.3 µM,Cc1ccc(OCc2ccccc2)c(C(C)NC(=O)NS(=O)(=O)c2ccc(Cl)cc2)c1 (racemic),126%,inactive,inactive,172%,0.5
87.2 µM,124 µM,191 µM,3.4 µM,,0.13 µM,CC1(C)Oc2ccc(C#N)cc2[C@H](N2CCCC2=O)[C@H]1O [(-)-CROMAKALIM],,,,70.1%,956.9
0.07 µM,0.89 µM,0.05 µM,0.07 µM,,0.06 µM,COc1ccc(CCN(C)CCCC(C#N)(c2ccc(OC)c(OC)c2)C(C)C)cc1OC (centres undefined) [VERAPAMIL],,,,,28.7
